CTSL1 counter-1: Fasciola hepatica cathepsin L1 inhibitors, primary screen, counter-screen for PFM18AAP inhibitor project, biochemical, QFRET, fluorogenic peptide substrate; recombinant F. hepatica cathepsin L1, Z-Leu-Arg-MCA fluorescence; inhibition, % at 5.96 µM; 300,000 compounds, 0.49% hits;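 active = inhibition above the mean of all tested compounds plus 3 SD, set per screening campaign, cut at about 17% in these data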
VIM-2 inh: VIM-2 metallo-beta-lactamase inhibitors, primary screen, biochemical, epi-absorbance readout, Pseudomonas aeruginosa enzyme; inhibition, % at 5.6 µM; 290,000 compounds, 0.89% hits; purified VIM-2, nitrocefin hydrolysis, epi-absorbance fluorescence;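 active = inhibition above the mean of all tested compounds plus 3 SD, cutoff set per screening run, cut at about 7.5% in these data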;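 note: red hydrolysis product quenches plate fluorescence so inhibitors raise well fluorescence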
IMP-1 inh-1: IMP-1 metallo-beta-lactamase inhibitors, primary screen, biochemical, epi-absorbance readout, Pseudomonas aeruginosa enzyme; purified IMP-1, nitrocefin hydrolysis, epi-absorbance fluorescence; inhibition, % at 5.6 µM; 290,000 compounds, 0.45% hits; AID 1556, 2009;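 active = inhibition above the mean plus 3 SD of all compounds in the same screening run, cut at about 4.5% in these data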
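System: purified IMP-1; amount: IMP-1 0.2 nM before substrate addition; compound: single dose, 5.6 µM; times: 25 °C, 15 min preincubation, 25 min reaction; signal: Epi-absorbance via hydrolysed-nitrocefin quenching of white-plate fluorescence, 480/530 nm, EDTA stop; benchmarks: DMSO with and without IMP-1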
PfM18AAP inh-1: PfM18AAP inhibitors, malaria aminopeptidase, primary screen, biochemical, QFRET, recombinant enzyme; M18 aspartyl aminopeptidase (Plasmodium falciparum 3D7); H-Glu-NHMec fluorogenic cleavage; inhibition, % at 7.35 µM; 290,000 compounds, 1.2% hits; AID 1822, 2009;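 active = inhibition above the campaign mean inhibition over all tested compounds plus 3 SD, cut at about 28% in these data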
IMP-1 inh-2: IMP-1 metallo-beta-lactamase inhibitors, confirmation, selectivity assay for selective VIM-2 inhibitor project, biochemical, epi-absorbance readout, triplicate; shares compounds with VIM-2 inh; purified IMP-1, nitrocefin hydrolysis, epi-absorbance fluorescence; inhibition, % at 5.6 µM; 1,300 tested, under 10 active; AID 1856, 2009; call rule not given here
VIM-2 FRET ctr: VIM-2 inhibitors in FRET format, confirmation, artefact control for selective VIM-2 inhibitor project, biochemical, epi-absorbance artifact exclusion; shares compounds with VIM-2 inh; 1,300 compounds, 23% hits; inhibition, % at 5.6 µM; purified VIM-2, CCF2 FRET substrate hydrolysis;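 active = inhibition above the mean of all tested compounds plus 3 SD, cut at about 19% in these data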
TEM-1 counter-1: TEM-1 serine beta-lactamase inhibitors, counter-screen for VIM-2 inhibitor project, biochemical, epi-absorbance, HTS | shares compounds with VIM-2 inh | Purified TEM-1, nitrocefin hydrolysis, epi-absorbance fluorescence | inhibition, % at 5.6 µM | 1,300 compounds, 3% hits | AID 1866, 2009;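 active = inhibition above that campaign's mean inhibition plus 3 SD, cut at about 0.46% in these data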
Target sequence (P62593 whole entry, looked up): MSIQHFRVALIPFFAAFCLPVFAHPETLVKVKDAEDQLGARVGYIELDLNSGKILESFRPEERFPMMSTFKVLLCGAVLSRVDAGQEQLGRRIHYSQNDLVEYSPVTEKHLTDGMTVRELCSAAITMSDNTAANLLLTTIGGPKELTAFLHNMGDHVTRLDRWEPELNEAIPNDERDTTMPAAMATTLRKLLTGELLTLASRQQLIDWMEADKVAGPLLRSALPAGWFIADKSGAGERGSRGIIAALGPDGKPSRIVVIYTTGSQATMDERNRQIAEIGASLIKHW
VIM-2 confirm 2: VIM-2 metallo-beta-lactamase inhibitors, confirmation, biochemical, epi-absorbance, hits shared with IMP-1 screen; shares compounds with VIM-2 inh; purified VIM-2, nitrocefin hydrolysis; inhibition, % at 5.6 µM; 1,300 compounds, 96% hits; AID 2187, 2009;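 active = inhibition of the VIM-2 beta-lactamase enzyme above about 11% from the earlier first-round screen, limit read from the data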
VIM-2 confirm: P. aeruginosa VIM-2 enzyme inhibition – biochemical, epi-absorbance, HTS, confirmation; shares compounds with IMP-1 inh-1; inhibition, % at 5.6 µM; AID 1860, 2009; purified VIM-2 enzyme, nitrocefin absorbance; 200 compounds, 73% hits; in the data active = inhibition above about 8%
TEM-1 counter-2: Serine beta-lactamase TEM-1 inhibition, biochemical epi-absorbance counter-screen for IMP-1/VIM-2 inhibitor program; shares compounds with IMP-1 inh-1; TEM-1 beta-lactamase, nitrocefin absorbance inhibition; inhibition, % at 5.6 µM; 200 compounds, 50% hits; in the data active = inhibition above about 0.66%
IMP-1 inh conf: IMP-1 metallo-beta-lactamase inhibitors, confirmation, biochemical, epi-absorbance, hits shared with VIM-2 screen; purified IMP-1 enzyme, absorbance substrate hydrolysis; 200 compounds, 60% hits; shares compounds with IMP-1 inh-1; AID 2189, 2009; inhibition, % at 5.6 µM; in the data active = inhibition above about 4.9%
PfM18AAP inh-2: PfM18AAP inhibitors, malaria aminopeptidase, confirmation, biochemical, QFRET, recombinant enzyme, triplicate; shares compounds with PfM18AAP inh-1; H-Glu-NHMec fluorogenic cleavage; inhibition, % at 7.35 µM; 2,400 compounds, 28% hits;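 active = mean inhibition over replicate wells above the hit cutoff set for the earlier primary screen, cut at about 29% in these data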
CTSL1 counter-2: cathepsin L1 inhibitors, retest, confirmation, counter-screen for PFM18AAP inhibitor project, biochemical, QFRET, triplicate; inhibition, % at 5.96 µM; purified cathepsin L1, Z-Leu-Arg-MCA fluorescence; shares compounds with PfM18AAP inh-1; 2,400 tested, under 10 active;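 active = average inhibition across replicates above the hit cutoff set in the earlier primary screen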
Target sequence (P07711 whole entry, looked up): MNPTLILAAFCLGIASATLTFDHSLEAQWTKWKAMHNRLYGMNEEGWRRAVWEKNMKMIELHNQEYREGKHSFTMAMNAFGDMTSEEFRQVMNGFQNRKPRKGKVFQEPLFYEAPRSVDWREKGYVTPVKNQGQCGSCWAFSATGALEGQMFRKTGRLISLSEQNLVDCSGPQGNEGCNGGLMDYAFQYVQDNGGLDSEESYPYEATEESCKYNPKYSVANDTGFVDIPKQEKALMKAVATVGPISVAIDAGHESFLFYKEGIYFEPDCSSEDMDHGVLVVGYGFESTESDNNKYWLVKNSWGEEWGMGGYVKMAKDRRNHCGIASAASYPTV
Of the large screens only hits and unclear results are named; the others gave an inactive call (follow-up assays come after a bar, where shown). Rows were chosen to be rich in hits. Some 2.7% of all compounds tested hit in one or more screens of this group.

CC(C)n1cc(/C=N/Nc2ccc(Cl)c(C(=O)O)c2)c2ccccc21	VIM-2 inh 10, IMP-1 inh-1 35 | VIM-2 confirm 8.0 | TEM-1 counter-2 inactive | IMP-1 inh conf 28
COc1ccc(-c2occ(C(=O)O)c2C(=O)O)cc1	VIM-2 inh 10, IMP-1 inh-1 26 | VIM-2 confirm 18 | TEM-1 counter-2 inactive | IMP-1 inh conf 22
O=C1CC(NCc2ccc3c(c2)OCO3)C(=O)N1CCc1ccccc1 (configuration not stated)	VIM-2 inh 47, IMP-1 inh-1 42 | VIM-2 confirm inactive | TEM-1 counter-2 inactive | IMP-1 inh conf inactive
O=[N+]([O-])c1ccc(-c2ccc(/C=N/n3cnnc3)o2)c(Br)c1	VIM-2 inh 45, PfM18AAP inh-1 51 | IMP-1 inh-2 inactive | VIM-2 FRET ctr inactive | TEM-1 counter-1 inactive | VIM-2 confirm 2 57 | PfM18AAP inh-2 inactive | CTSL1 counter-2 inactive
O=C(Nc1ccc(Cc2ccncc2)cc1)c1cccc([N+](=O)[O-])c1	none
CC(C)C(CCN1C(=O)c2ccccc2C1=O)c1ccco1 (configuration not stated)	VIM-2 inh 15, IMP-1 inh-1 7.3 | VIM-2 confirm 33 | TEM-1 counter-2 inactive | IMP-1 inh conf 19
CCOC(=O)c1c(NC(=O)CSc2ncn[nH]2)sc(C(C)=O)c1C	VIM-2 inh 24, PfM18AAP inh-1 33 | IMP-1 inh-2 inactive | VIM-2 FRET ctr inactive | TEM-1 counter-1 inactive | VIM-2 confirm 2 32 | PfM18AAP inh-2 inactive | CTSL1 counter-2 inactive
CCCCn1c(-c2sccc2C)n[nH]c1=S	VIM-2 inh 39, PfM18AAP inh-1 32 | IMP-1 inh-2 inactive | VIM-2 FRET ctr 67 | TEM-1 counter-1 inactive | VIM-2 confirm 2 50 | PfM18AAP inh-2 inactive | CTSL1 counter-2 inactive
Cc1ccc2nc3c(c(Nc4ccc(O)cc4)c2c1)CCC3	VIM-2 inh 19, PfM18AAP inh-1 33 | IMP-1 inh-2 inactive | VIM-2 FRET ctr inactive | TEM-1 counter-1 inactive | VIM-2 confirm 2 32 | PfM18AAP inh-2 inactive | CTSL1 counter-2 inactive
COc1ccc(OCC(=O)N/N=C2/C=C(C)CC2)cc1	none
CCC(=O)N1CCN(c2ccc(NC(=O)c3ccc4c(c3)OCO4)cc2)CC1	none
CCOC(=O)NC(=O)/C(C#N)=C\Nc1sccc1C(=O)OC	VIM-2 inh 7.7, IMP-1 inh-1 9.1 | VIM-2 confirm inactive | TEM-1 counter-2 inactive | IMP-1 inh conf inactive
O=C(CSc1nc2nc(-c3cccs3)cc(C(F)(F)F)c2c(=O)[nH]1)C(F)(F)F	VIM-2 inh 22, IMP-1 inh-1 4.9 | VIM-2 confirm 26 | TEM-1 counter-2 inactive | IMP-1 inh conf inactive
CCCc1cc(NCCCCO)n2c(nc3ccccc32)c1C#N	none
Cc1ccc(C(C(=O)NC2CCCC2)N(C(=O)CCC(=O)Nc2cc(C)on2)c2ccccc2)cc1 (configuration not stated)	none
COc1ccc2oc(C(=O)Nc3nc(-c4ccccn4)cs3)c(C)c2c1	none (no result: VIM-2 inh, IMP-1 inh-1, PfM18AAP inh-1)
Cc1cc(C)nc(N(C#N)CC(=O)N(c2ccccc2)C(C)C)n1	none
O=C1NC[C@H](Cc2ccc(O)cc2)N(CCc2cccc3ccccc23)C1=O	none (no result: VIM-2 inh, IMP-1 inh-1, PfM18AAP inh-1)
COc1ccc(/C(C)=N/NC(=O)c2nnn(-c3nonc3N)c2-c2ccccc2)cc1	VIM-2 inh 12, IMP-1 inh-1 19 | VIM-2 confirm 15 | TEM-1 counter-2 inactive | IMP-1 inh conf 18
Cc1ccc(N(C(=O)CNC(=O)c2ccco2)C(C(=O)NC2CCCCC2)c2cccnc2)cc1 (configuration not stated)	none
CCOC(=O)C(C(=O)OCC)c1cc(Br)c2noc3c2c1C(=O)c1ccccc1-3	none
COCCN1CCC(CNCc2c(C(=O)N3CCCCC3)nc3c(C)cccn23)C1 (configuration not stated)	none
COc1cccc(CN2CC(C(=O)NCCN3CCOC3=O)CCC2=O)c1 (configuration not stated)	none
O=C(O)CC/C(=C\c1ccc(N2CCOCC2)c([N+](=O)[O-])c1)c1nc2ccccc2s1	none (no result: CTSL1 counter-1)
Cc1ccc(CC2C(=O)N(c3ccccc3)C(=O)C2C)cc1 (configuration not stated)	none
CC(=O)N(c1cccc(C)c1)C1SC(=O)N(c2ccccc2)C1=O (configuration not stated)	VIM-2 inh 8.3, IMP-1 inh-1 12 | VIM-2 confirm 9.0 | TEM-1 counter-2 inactive | IMP-1 inh conf 18
CCCCCCn1c(=O)[nH]c2nc3cc(N)ccc3nc2c1=O	VIM-2 inh 12, IMP-1 inh-1 16 | VIM-2 confirm 15 | TEM-1 counter-2 31 | IMP-1 inh conf 13
CN1CCN(S(=O)(=O)c2ccc(-c3ccc(Cl)cc3)cc2)CC1	VIM-2 inh 11, IMP-1 inh-1 42 | VIM-2 confirm inactive | TEM-1 counter-2 inactive | IMP-1 inh conf inactive

Source: PubChem (The Scripps Research Institute Molecular Screening Center)
